Data on 34 molecules can be found in ChEMBL document CHEMBL1127023, “Nonpeptide angiotensin II receptor antagonists. Synthesis and biological activity of benzimidazoles” (J Med Chem, 1993).

Structures are written as SMILES.

Assay [1] in a line: In vitro for inhibition of specific binding of [125I]-angiotensin II (0.2 nM) to bovine adrenal cortex.
Assay [2] deals with Angiotensin II receptor (Rattus norvegicus) (UniProt P29089+P25095+P35351). Kind of assay: In vivo inhibition of angiotensin II (0.1 ug/kg) induced increase in blood pressure in conscious male rat at 3 mg/kg for 3h/7h. The class given is functional, organism-based. The arrangement: dose 3 mg/kg. The procedure, abridged:
(§1)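 Conscious male Jcl:Sprague-Dawley rats (300–400 g), femoral artery and vein cannulated under pentobarbital the day before. AII 100 ng/kg iv was given twice as control. Compound was dosed orally as a gum arabic suspension, then AII challenges were repeated. Pressor-response inhibition was read at 3 and 7 h after dosing, from duplicate experiments.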

Assay [3] relates to Rattus norvegicus. Briefly: In vivo for inhibition of the Angiotensin II (0.1 ug/kg) induced increase in blood pressure in conscious male rat at 30 mg/kg for 3h/7h. The class given is functional. The procedure, abridged: as §1
Assay [4] in a line: In vitro for inhibition of specific binding of [125I]-angiotensin II (0.02 nM) to bovine adrenal cortex. The class given is tissue-based, Bos taurus.
Assay [5] deals with Rattus norvegicus. Kind of assay: In vivo for inhibition of the Angiotensin II (0.1 ug/kg) induced increase in blood pressure in conscious male rat at 100 mg/kg for 3h/7h. The class given is functional. The procedure, abridged: as §1
Assay [6] relates to Rattus norvegicus. Kind of assay: In vivo for inhibition of the Angiotensin II (0.1 ug/kg) induced increase in blood pressure in conscious male rat at 10 mg/kg for 0.5h/1h. The class given is functional.
The subject of assay [7] is Rattus norvegicus. Kind of assay: In vivo inhibition of angiotensin II (0.1 ug/kg)-induced increase in blood pressure in conscious male rat at 10 mg/kg for 3h/7h. The class given is functional. The procedure, abridged:
as §1

Assay [8] concerns Rattus norvegicus. Kind of assay: In vivo inhibition of angiotensin II (0.1 ug/kg) induced increase in blood pressure in conscious male rat at 10 mg/kg for 3h/7h. The class given is functional. The procedure, abridged: as §1

`CCCCc1nc2cc(C(=O)O)ccc2n1Cc1ccc(-c2ccccc2-c2nn[nH]n2)cc1`: the IC50 in assay [1] amounted to 5500 nM. Besides, the inhibition in assay [2] came to 7%.

Regarding `CCCCc1nc2cccc(C(=O)O)c2n1Cc1ccc(-c2ccccc2-c2nnnn2C)cc1`, in assay [1], the IC50 came to 3400 nM. Also, the inhibition in assay [2] amounted to 77%.

As for `CCCCc1nc2ccc(C)c(C(=O)OCC)c2n1Cc1ccc(-c2ccccc2-c2nn[nH]n2)cc1`, in the assay with Rattus norvegicus [3], the inhibition in vivo at 30 mg/kg is 100%. The molecule also came in with an IC50 in assay [4] of 910 nM. In addition, the inhibition in assay [2] was determined as 13%.

For the molecule `CCCCc1nc2ccc(OC)cc2n1Cc1ccc(-c2ccccc2-c2nn[nH]n2)cc1`, the inhibition in vivo at 100 mg/kg with Rattus norvegicus [5] was found to be 5%. In addition, in the assay on Rattus norvegicus [6], the inhibition in vivo at 10 mg/kg was determined as 77%. This molecule also displayed an IC50 in assay [1] of 1100 nM.

`CCCCc1nc2cccc(C(=O)O)c2n1Cc1ccc(-c2ccccc2-c2nn[nH]n2)cc1` had an IC50 in assay [1] of 550 nM. For the same molecule, the inhibition in assay [2] turned out to be 91%.

For `CCCCc1nc2cccc(COC)c2n1Cc1ccc(-c2ccccc2-c2nn[nH]n2)cc1`, the IC50 in assay [1] is 600 nM. Also, in assay [2], the inhibition was 54%.

`CCCCc1nc2cc(Cl)ccc2n1Cc1ccc(-c2ccccc2-c2nn[nH]n2)cc1`: in the assay on Rattus norvegicus [6], the inhibition in vivo at 10 mg/kg turned out to be 45%. For the same molecule, the IC50 in assay [1] came to 1500 nM. Also, in the assay on Rattus norvegicus [3], the inhibition in vivo at 30 mg/kg is -8%.

In the case of `CCCCc1nc2cccc(O)c2n1Cc1ccc(-c2ccccc2-c2nn[nH]n2)cc1`, the IC50 in assay [1] worked out at 1100 nM. Also, the inhibition in vivo at 30 mg/kg in the assay with Rattus norvegicus [3] worked out at 56%. Also, the inhibition in assay [2] was found to be 2%.

`CCCCc1nc2c(C(N)=O)cccc2n1Cc1ccc(-c2ccccc2-c2nn[nH]n2)cc1`: in the assay on Rattus norvegicus [3], the inhibition in vivo at 30 mg/kg worked out at 28%.

On to `CCCCOC(=O)c1cccc2nc(CCCC)n(Cc3ccc(-c4ccccc4-c4nn[nH]n4)cc3)c12`, for which the IC50 in assay [1] stood at 1200 nM. Besides, in the assay with Rattus norvegicus [3], the inhibition in vivo at 30 mg/kg is 78%. In addition, the inhibition in assay [2] is 9%.

Consider `CCCCc1nc2ccccc2n1Cc1ccc(-c2ccccc2C(=O)O)cc1`, for which the inhibition in vivo at 100 mg/kg with Rattus norvegicus [5] was found to be 45%. In addition, the inhibition in vivo at 10 mg/kg in the assay on Rattus norvegicus [6] was 20%. Further, the IC50 in assay [1] was 1100 nM.

As to `CCCCc1nc2cc(C(=O)OC)ccc2n1Cc1ccc(-c2ccccc2-c2nn[nH]n2)cc1`, in the assay on Rattus norvegicus [5], the inhibition in vivo at 100 mg/kg is -13%. Also, the IC50 in assay [1] came out at 740 nM.

In assay [1], `CCCCc1nc2cc(C)cc(C(=O)OC)c2n1Cc1ccc(-c2ccccc2-c2nn[nH]n2)cc1` registered an IC50 of 870 nM. In addition, the inhibition in assay [2] came to 41%.

`CCCCc1nc2ccc(Cl)cc2n1Cc1ccc(-c2ccccc2-c2nn[nH]n2)cc1`: in the assay on Rattus norvegicus [6], the inhibition in vivo at 10 mg/kg was 23%. In assay [1], this molecule had an IC50 of 3100 nM. The inhibition in vivo at 30 mg/kg in the assay on Rattus norvegicus [3] was determined as 18%.

`CCCCc1nc2cccc(CO)c2n1Cc1ccc(-c2ccccc2-c2nn[nH]n2)cc1` showed an IC50 in assay [1] of 450 nM. Further, in the assay with Rattus norvegicus [3], the inhibition in vivo at 30 mg/kg turned out to be 41%. Besides, the inhibition in assay [2] came to 16%.

Molecule `CCCCc1nc2cc(C)cc(C(=O)O)c2n1Cc1ccc(-c2ccccc2-c2nn[nH]n2)cc1` showed an IC50 in assay [1] of 1300 nM. Moreover, the inhibition in assay [2] was found to be 80%.

Turning to `CCCCc1nc2ccccc2n1Cc1ccc(-c2ccccc2-c2nn[nH]n2)cc1`, the inhibition in vivo at 10 mg/kg amounted to 52% with Rattus norvegicus [6] and 13% with Rattus norvegicus [7]. In assay [1], this molecule yielded an IC50 of 900 nM. The inhibition in vivo at 30 mg/kg with Rattus norvegicus [3] turned out to be 18%.

For `CCCCc1nc2cccc(OC)c2n1Cc1ccc(-c2ccccc2-c2nn[nH]n2)cc1`, the IC50 in assay [1] worked out at 2800 nM. In assay [2], the inhibition is -6%.

Regarding `CCCCc1nc2cc(OC)ccc2n1Cc1ccc(-c2ccccc2-c2nn[nH]n2)cc1`, the inhibition in vivo at 100 mg/kg with Rattus norvegicus [5] came out at 84%. For the same molecule, the inhibition in vivo at 10 mg/kg in the assay with Rattus norvegicus [6] was 60%. This molecule yielded an IC50 in assay [1] of 910 nM.

On to `CCCCc1nc2cccc(CN(C)C)c2n1Cc1ccc(-c2ccccc2-c2nn[nH]n2)cc1`, for which the IC50 in assay [1] turned out to be 2400 nM. The inhibition in assay [2] is 12%.

`CCCCc1nc2ccc(C)c(C(=O)O)c2n1Cc1ccc(-c2ccccc2-c2nn[nH]n2)cc1` gave an IC50 in assay [1] of 340 nM. For the same molecule, the inhibition in assay [2] amounted to 40%.

On to `CCCCc1nc2cccc(C(=O)NC(C)C)c2n1Cc1ccc(-c2ccccc2-c2nn[nH]n2)cc1`, for which the IC50 in assay [1] stood at 540 nM.

`CCCCc1nc2cccc(C)c2n1Cc1ccc(-c2ccccc2-c2nn[nH]n2)cc1`: the IC50 in assay [1] was determined as 330 nM. Besides, the inhibition in assay [2] was found to be 8%.

As for `CCCCc1nc2cccc(C(=O)OCC)c2n1Cc1ccc(-c2ccccc2-c2nn[nH]n2)cc1`, the IC50 in assay [1] was 1400 nM. In addition, the inhibition in assay [2] was found to be 51%.

On to `CCCCc1nc2ccc(C(=O)OC)cc2n1Cc1ccc(-c2ccccc2-c2nn[nH]n2)cc1`, for which the IC50 in assay [1] worked out at 440 nM. In addition, the inhibition in vivo at 30 mg/kg with Rattus norvegicus [3] was 0%.

For `CCCCc1nc2c(C(=O)O)cccc2n1Cc1ccc(-c2ccccc2-c2nn[nH]n2)cc1`, the inhibition in vivo at 10 mg/kg with Rattus norvegicus [8] is 19%. This molecule also came in with an IC50 in assay [1] of over 10000 nM.

In the case of `CCCCc1nc2cc(Cl)cc(C(=O)O)c2n1Cc1ccc(-c2ccccc2-c2nn[nH]n2)cc1`, the inhibition in assay [2] was 23%.

`CCCCc1nc2cc(Cl)cc(C(=O)OC)c2n1Cc1ccc(-c2ccccc2-c2nn[nH]n2)cc1` registered an IC50 in assay [1] of 440 nM. For the same molecule, the inhibition in assay [2] was determined as 57%.

Regarding `CCCCc1nc2ccc(C(=O)O)cc2n1Cc1ccc(-c2ccccc2-c2nn[nH]n2)cc1`, in assay [1], the IC50 is 9000 nM. In addition, the inhibition in vivo at 30 mg/kg with Rattus norvegicus [3] was 9%.

Consider `CCCCc1nc2cccc(CC(=O)O)c2n1Cc1ccc(-c2ccccc2-c2nn[nH]n2)cc1`, for which, in assay [1], the IC50 amounted to 2600 nM.

`CCCCc1nc2cccc(CC(=O)OCC)c2n1Cc1ccc(-c2ccccc2-c2nn[nH]n2)cc1` returned an IC50 in assay [1] of 250 nM. Besides, in the assay with Rattus norvegicus [3], the inhibition in vivo at 30 mg/kg is 82%. Further, the inhibition in assay [2] turned out to be 24%.

On to `CCCCc1nc2cccc(C(=O)O)c2n1Cc1ccc(-c2ccccc2C(=O)O)cc1`, for which the IC50 in assay [1] turned out to be 660 nM. Besides, the inhibition in vivo at 30 mg/kg in the assay on Rattus norvegicus [3] was 46%. The inhibition in assay [2] turned out to be 2%.

The molecule `CCCCc1nc2cccc(C(=O)OC)c2n1Cc1ccc(-c2ccccc2-c2nn[nH]n2)cc1` registered a half-inhibitory concentration (IC50) in assay [1] of 320 nM. For the same molecule, the inhibition in assay [2] was 78%.

For `CCCCc1nc2c(C(=O)OC)cccc2n1Cc1ccc(-c2ccccc2-c2nn[nH]n2)cc1`, in assay [1], the IC50 was 7200 nM. Also, in the assay on Rattus norvegicus [3], the inhibition in vivo at 30 mg/kg amounted to 9%.
